Among the data in ChEMBL document CHEMBL4152279, “Synthesis, cytotoxic evaluation and target identification of thieno[2,3-d]pyrimidine derivatives with a dithiocarbamate side chain at C2 position” (Eur J Med Chem, 2018) are Activity and inhibition values, retold here.

The species named for assay [1] is Sus scrofa. The assay is described as follows: Binding affinity to porcine tubulin after overnight incubation by streptavidin pull down assay. In short, it runs like this: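 Purified porcine neuronal tubulin incubated with biotin, biotinylated probe or control probe in NETN buffer at 4 °C. Streptavidin Dynabeads 1 h at 4 °C, six washes, then SDS-PAGE and α-tubulin immunoblot.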

The subject of assay [2] is A549. The assay is described as follows: Binding affinity to tubulin alpha in human A549 cells immunoblot based based pull down assay. In kind it is cell-based. In short, it runs like this:
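A549 lysate in NETN buffer incubated with biotin, biotinylated probe or control probe at 4 °C, then streptavidin Dynabeads 1 h at 4 °C. Beads washed six times, bound proteins run on SDS-PAGE and immunoblotted for α-tubulin.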
In general terms: A western blot detects proteins with antibodies after separation by electrophoresis.

In assay [3] the target is Tubulin beta-3 chain (Homo sapiens) (UniProt Q13509). The assay is described as follows: Binding affinity to tubulin beta-3 in human A549 cells at 0.15 mM after 4 hrs by HPLC-MS based pull down assay relative to control. In kind it is cell-based. In short, it runs like this: (§1)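 A549 lysate in NETN buffer (pH 8.0, 0.5% NP-40) incubated with biotinylated probe (0.15 mM final) 4 h at 4 °C, with biotin or control probe as comparators. Streptavidin Dynabeads 1 h at 4 °C, six NETN washes, proteins eluted by boiling in SDS buffer. After trypsin digestion, identification by LC-MS/MS on Q Exactive HF.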
Chain of Tubulin beta-3 chain (Homo sapiens) (Q13509 whole entry): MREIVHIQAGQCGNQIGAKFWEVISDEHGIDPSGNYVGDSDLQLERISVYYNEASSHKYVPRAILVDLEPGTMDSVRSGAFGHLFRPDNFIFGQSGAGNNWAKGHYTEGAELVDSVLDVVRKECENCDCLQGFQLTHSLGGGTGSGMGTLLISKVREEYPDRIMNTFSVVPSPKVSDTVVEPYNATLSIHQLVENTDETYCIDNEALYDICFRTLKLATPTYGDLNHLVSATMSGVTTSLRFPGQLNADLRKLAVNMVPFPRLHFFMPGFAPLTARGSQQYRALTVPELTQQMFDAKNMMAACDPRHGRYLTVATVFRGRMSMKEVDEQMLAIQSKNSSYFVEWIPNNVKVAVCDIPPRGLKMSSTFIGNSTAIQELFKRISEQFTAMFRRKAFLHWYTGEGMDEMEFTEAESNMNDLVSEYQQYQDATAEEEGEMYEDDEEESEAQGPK

Assay [4] addresses T1, Nucleolar RNA helicase 2 (Homo sapiens) (UniProt Q9NR30).
T1 sequence (whole entry): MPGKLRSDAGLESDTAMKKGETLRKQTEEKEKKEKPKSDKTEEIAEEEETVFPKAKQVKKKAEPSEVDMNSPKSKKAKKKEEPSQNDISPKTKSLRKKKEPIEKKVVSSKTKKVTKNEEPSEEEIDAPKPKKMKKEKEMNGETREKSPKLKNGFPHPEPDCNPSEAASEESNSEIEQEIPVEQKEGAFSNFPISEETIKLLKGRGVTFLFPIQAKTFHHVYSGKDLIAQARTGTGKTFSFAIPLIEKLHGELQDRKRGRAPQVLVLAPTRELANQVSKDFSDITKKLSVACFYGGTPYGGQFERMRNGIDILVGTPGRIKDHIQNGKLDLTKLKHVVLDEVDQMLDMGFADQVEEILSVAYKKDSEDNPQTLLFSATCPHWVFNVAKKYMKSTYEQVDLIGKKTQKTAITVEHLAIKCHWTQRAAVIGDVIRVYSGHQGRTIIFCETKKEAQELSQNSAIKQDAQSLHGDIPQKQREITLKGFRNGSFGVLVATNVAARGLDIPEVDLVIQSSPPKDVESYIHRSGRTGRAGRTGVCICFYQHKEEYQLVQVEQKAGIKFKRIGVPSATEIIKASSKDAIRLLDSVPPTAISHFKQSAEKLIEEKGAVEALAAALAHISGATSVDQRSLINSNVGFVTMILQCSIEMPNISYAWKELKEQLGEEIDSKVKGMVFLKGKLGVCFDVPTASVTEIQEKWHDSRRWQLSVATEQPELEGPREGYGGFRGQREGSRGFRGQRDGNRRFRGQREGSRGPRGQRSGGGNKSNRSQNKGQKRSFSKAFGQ
In words: Binding affinity to nucleolar RNA helicase 2 in human A549 cells at 0.15 mM after 4 hrs by HPLC-MS based pull down assay relative to control. In kind it is cell-based. In short, it runs like this:
as §1

For assay [5], the species on record is Sus scrofa. In words: Inhibition of nocodazole binding to porcine tubulin treated 2 hrs post colchicine treatment by pull down assay. In short, it runs like this: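 Porcine neuronal tubulin was preincubated with excess taxol, colchicine, vinblastine or nocodazole for 2 h at 4 °C. Biotinylated probe was then added in NETN buffer, followed by streptavidin Dynabead pull-down for 1 h at 4 °C and six washes. Bound α-tubulin was detected by SDS–PAGE and immunoblot. Three independent experiments.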

The target of assay [6] is Tubulin alpha-1C chain (Homo sapiens) (UniProt Q9BQE3). The assay is described as follows: Binding affinity to tubulin alpha-1C in human A549 cells at 0.15 mM after 4 hrs by HPLC-MS based pull down assay relative to control. The format is cell-based. In short, it runs like this:
as §1

Active and inactive are the calls of the source. No cut-off for these calls is given here.

Chain of Tubulin alpha-1C chain (Homo sapiens) (Q9BQE3 whole entry, looked up): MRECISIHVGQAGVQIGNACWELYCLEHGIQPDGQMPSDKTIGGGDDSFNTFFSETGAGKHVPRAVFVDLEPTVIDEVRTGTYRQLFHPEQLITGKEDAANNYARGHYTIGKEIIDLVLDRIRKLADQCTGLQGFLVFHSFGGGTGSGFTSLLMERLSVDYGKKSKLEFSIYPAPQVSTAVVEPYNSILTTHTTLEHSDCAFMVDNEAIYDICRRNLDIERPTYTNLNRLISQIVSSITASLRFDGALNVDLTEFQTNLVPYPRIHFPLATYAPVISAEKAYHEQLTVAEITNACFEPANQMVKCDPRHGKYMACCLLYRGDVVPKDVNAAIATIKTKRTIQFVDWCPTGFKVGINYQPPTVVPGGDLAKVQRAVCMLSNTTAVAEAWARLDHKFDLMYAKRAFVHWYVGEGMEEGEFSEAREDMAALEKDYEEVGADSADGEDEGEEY

As to `Cc1cc2c(=O)[nH]c(CSC(=S)N(CCCNC(=O)CCCC[C@@H]3SC[C@@H]4NC(=O)N[C@@H]43)Cc3ccc(C#N)cc3)nc2s1`, the result in assay [1] and in assay [2] was Active. For the same compound, the Activity in assay [3] amounted to 16.7%; in assay [4], 35.1%; in assay [6], 16.6%. In addition, the inhibition result in assay [5] is “Active”.
